Experimental data from different studies.
Medium: plasma

The MRT(0-t) of COc1nc(-c2cc(C)c(N[C@@H](C)c3cc(F)cc(F)c3)nn2)ccc1-n1cnc(C)c1 is reported as 3.28 h (male Sprague-Dawley rat; intravenous; 1 mg/kg; single dose).
CCc1cc(C(=O)NC)c2nccc(N3CCc4c(cc(Cn5ccnc5)cc4-c4cn(C)nc4C(F)(F)F)C3=O)c2c1 gave an MRT(0-inf) of 3.8 h (male Sprague-Dawley rat; oral; 100 mg/kg; single dose).
The MRT(0-t) of C#Cc1cccc(Nc2ncnc3cc(OCCOC)c(OCCOC)cc23)c1 is reported as 5.07 h (male Sprague-Dawley rat; oral; 12 mg/kg; single dose).
CCOC(=O)[C@@]12C[C@@H]1[C@@H](n1ccc3c(NC)nc(C#Cc4ccc(Cl)s4)nc31)[C@H](O)[C@@H]2O gave an MRT(0-t) of 1.29 h (male Sprague-Dawley rat; intravenous; 0.5 mg/kg).
O=C(c1cc(Cc2n[nH]c(=O)c3ccccc23)ccc1F)N1CCN(C(=O)C2CC2)CC1 has an MRT of 1.52 h (female Sprague-Dawley rat; intravenous).
O=C(O)/C=C/c1ccc(O)c(O)c1 gave an MRT of 0.69 h (HPLC; Wistar rat; oral).
O=C(Nc1cc(F)c(F)c(F)c1)c1ccc(F)c(S(=O)(=O)NCc2cccc(B(O)O)c2)c1 gave an MRT(0-inf) of 1.25 h (male Sprague-Dawley rat; oral; 20 mg/kg).
With CCc1nc(C(N)=O)c(Nc2ccc(N3CCC(N4CCN(C)CC4)CC3)c(OC)c2)nc1NC1CCOCC1 the MRT(0-inf) was 21.8 h (male Sprague-Dawley rat; oral; 10 mg/kg).
The MRT of Oc1c(Br)cc(Cl)c2cccnc12 is reported as 12.5 h (Sprague-Dawley rat; intravenous; 2 mg/kg).
With N#Cc1ccc(Nc2nc(N)cc(Oc3c(F)cc(-c4ccc(C#N)cc4)cc3F)n2)cc1 the MRT(0-inf) was 1.56 h (Sprague-Dawley rat; intravenous; 1 mg/kg).
CCc1cc(OC)c2nccc(N3CCc4c(cc(Cn5ccnc5)cc4-c4cn(C)nc4C(F)(F)F)C3=O)c2c1 gave an MRT(0-inf) of 2.7 h (male Sprague-Dawley rat; oral; 50 mg/kg).
With CNCc1cc(-c2ccccc2F)n(S(=O)(=O)c2cccnc2)c1 the MRT(0-inf) was 2.47 h (Sprague-Dawley rat; oral; 10 mg/kg).
